Results pooled from the literature.
Each line is one published result; the experiments were not run side by side.
ESR1: Estrogen receptor (ESR1, Homo sapiens, UniProt P03372)
M-phase phosphoprotein 8 chromodomain: M-phase phosphoprotein 8, chromodomain (Homo sapiens, UniProt Q99549)
ADRA2C: Alpha-2C adrenergic receptor (ADRA2C, Homo sapiens, UniProt P18825)

Oc1ccc(-c2ccc(Cl)cc2)c(Cl)c1  EC50 (ESR1; reporter gene, agonist, luciferase): 100 nM
CCN(CCCC[C@H](NC(=O)[C@H](CC(C)C)NC(=O)[C@H](C)NC(=O)[C@H](Cc1ccco1)NC(=O)c1cccnc1)C(=O)N[C@@H](CO)C(N)=O)C(C)C  IC50 (M-phase phosphoprotein 8 chromodomain; cell-free assay, TR-FRET): 11000 nM
C[C@H](N)Cn1ncc2ccc3c(c21)CCCO3  Ki (ADRA2C; ligand displacement, radioligand): 24800 nM
CCN(CCCC[C@H](NC(=O)[C@H](CC(C)C)NC(=O)[C@H](C)NC(=O)[C@H](Cc1cccnc1)NC(=O)c1cccnc1)C(=O)N[C@@H](CO)C(N)=O)C(C)C  IC50 (M-phase phosphoprotein 8 chromodomain; cell-free assay, TR-FRET): 1800 nM
CC[N+](C)(C)c1cccc(O)c1  IC50 (AChE (Phlebotomus papatasi, UniProt M1F887); enzyme activity, inhibitor): 1180 nM
Clc1ccc(-c2ccc(Cl)cc2Cl)cc1  EC50 (ESR1; reporter gene, agonist, luciferase): 27000 nM
CCN(CCCC[C@H](NC(=O)[C@H](CC(C)C)NC(=O)[C@H](C)NC(=O)[C@H](Cc1ccccc1)NC(=O)c1ccoc1)C(=O)N[C@@H](CO)C(N)=O)C(C)C  IC50 (M-phase phosphoprotein 8 chromodomain; cell-free assay, TR-FRET): 1200 nM
Oc1ccc(-c2cc(Cl)ccc2Cl)c(Cl)c1  EC50 (ESR1; reporter gene, agonist, luciferase): 200 nM
C[C@H]1CCC[C@H](O)CCC/C=C/c2cc(O)cc(O)c2C(=O)O1  EC50 (ESR1; reporter gene, agonist, luciferase): 0.13 nM
Cc1cc(O)cc(C)c1C[C@H](N)C(=O)N[C@H](C)C(=O)NCC(=O)N[C@@H](Cc1ccc(Cl)cc1)C(=O)N(C)CCC[C@@]1(c2ccc(F)cc2)OCc2cc(C#N)ccc21  Ki (ADRA2C; ligand displacement, radioligand): 240 nM
c1cc[c]([Sn]([c]2ccccc2)[c]2ccccc2)cc1  EC50 (Peroxisome proliferator-activated receptor gamma (Pparg, Mus musculus, UniProt P37238); reporter gene, agonist, luciferase): 70 nM
CCN(CCCC[C@H](NC(=O)[C@H](CC(C)C)NC(=O)[C@H](C)NC(=O)[C@H](Cc1ccccc1)NC(=O)c1ccc(N(C)C)cc1)C(=O)N[C@@H](CO)C(N)=O)C(C)C  IC50 (M-phase phosphoprotein 8 chromodomain; cell-free assay, TR-FRET): 380 nM
O=c1c2ccccc2[se]n1-c1ccccc1  IC50 (Leucine-rich repeat serine/threonine-protein kinase 2 (LRRK2, Homo sapiens, UniProt Q5S007, G2019S); enzyme activity, inhibitor, radiometric): 1860 nM
O=C(CCCc1ccccc1)OC(CCN1CCN(CCCN(c2ccc(F)cc2)c2ccc(F)cc2)CC1)c1ccccc1 (centres unmarked)  Ki (Norepinephrine transporter (Slc6a2, Rattus norvegicus, UniProt Q9WTR4); ligand displacement, radioligand): > 10000 nM
